Test results published in ChEMBL document CHEMBL4725333, “Carbazole-based fluorescent probes for G-quadruplex DNA targeting with superior selectivity and low cytotoxicity” (Bioorg Med Chem, 2020).
Calls of active or inactive are those of the source. The calls are words filed in the database; no cut-off is given here.

How the values were obtained:
Quadruplex DNA [1] = assay: Binding affinity to human c-myc G-quadruplex DNA with TTG AGGG TGGGT AGGGT GGGT flanking loops assessed as relative fluorescence intensity at 1 uM measured at pH 7.4 by fluorescent titration; format: nucleic-acid assay
Quadruplex DNA [2] = assay: Binding affinity to human c-myc G-quadruplex DNA assessed as increase in fluorescence in presence of BSA/HSA at 1 uM by fluorescence titration analysis; format: nucleic-acid assay
Outline: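 Probe fluorescence followed with increasing BSA or HSA as interfering proteins, in the same Tris-HCl/KCl pH 7.4 titration system.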

Quadruplex DNA [3] = assay: Binding affinity to G-quadruplex DNA in human HCCC9810 cells increase in fluorescence intensity at 20 uM by confocal fluorescence microscopy; format: cell-based
Outline: (§1)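 Live HCCC-9810 cells stained 0.5 h with probe at 20 µM together with DAPI (5 mg/mL) as nuclear counterstain. Imaged by confocal fluorescence microscopy. Intracellular location is assigned from co-staining with DAPI, and uptake is judged from fluorescence intensity within the cells.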

Quadruplex DNA [4] = assay: Inhibition of hemin binding to human c-myc G4 quadruplex DNA by measuring peroxidase activity within 30 at 415 nm by G4/hemin peroxidase inhibition assay; format: nucleic-acid assay
Outline: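 G4/hemin peroxidase assay in 10 mM Tris-HCl, 60 mM KCl, pH 7.4, with c-myc 0.4 µM, hemin 0.8 µM, ABTS²⁻ 0.18 mM and H₂O₂ 0.06 mM, across varied probe concentrations. Oxidized ABTS product followed by absorbance at 415 nm over 30 min.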

Quadruplex DNA [5] = assay: Competitive binding affinity to human c-myc G-quadruplex DNA assessed as increase in fluorescence in presence of ssDNA and dsDNA at 1 uM by fluorescence titration analysis; format: nucleic-acid assay
Outline: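 Competition titration: probe at 1 µM with 20 µM ds26 duplex DNA, then stepwise addition of c-myc G-quadruplex DNA, in 10 mM Tris-HCl, 60 mM KCl, pH 7.4. Read-out was fluorescence emission.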

Quadruplex DNA [6] = assay: Binding affinity to human c-myc G-quadruplex DNA with AGGG TGGGT AGGGT GGGT AAA flanking loops assessed as relative fluorescence intensity at 1 uM measured at pH 7.4 by fluorescent titration; format: nucleic-acid assay
Quadruplex DNA [7] = assay: Effect on topology of human c-myc G-quadruplex DNA assessed as change in conformation at 265 nm by circular dichroism spectroscopy
Quadruplex DNA [8] = assay: Binding affinity to human c-myc G-quadruplex DNA with 13-aminopurine substitution assessed as fluorescence intensity in presence of hemin; format: nucleic-acid assay
Outline: (§2)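 2-aminopurine-labelled c-myc G-quadruplex DNA held at 2 µM in 10 mM Tris-HCl, pH 7.4, 60 mM KCl. Probe or hemin added gradually, and 2-Ap fluorescence intensity monitored.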

Quadruplex DNA [9] = assay: Binding affinity to human c-myc G-quadruplex DNA with 13-aminopurine substitution assessed as fluorescence intensity; format: nucleic-acid assay; outline: as §2
Quadruplex DNA [10] = assay: Binding affinity to human c-myc G-quadruplex DNA uM by circular dichroism spectroscopy; format: nucleic-acid assay
Outline: (§3)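 CD titration of c-myc G-quadruplex DNA (5 µM) with 0–2 equivalents of probe, in 10 mM Tris-HCl, 60 mM KCl, pH 7.4.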

[11] = Cytotoxicity against human HCCC9810 cells assessed as reduction in cell viability incubated for 72 hr by CCK8 assay; format: cell-based; details: HCCC9810, 72 h
Outline: (§4)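 HCCC-9810, RBE and 293T cells exposed to probe at 0–100 µM for 72 h. Viable cells quantified by CCK-8 assay.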

Quadruplex DNA [12] = assay: Binding affinity to G-quadruplex DNA in human HCCC9810 cells increase in fluorescence intensity in cytoplasm at 20 uM by confocal fluorescence microscopy; format: cell-based; outline: as §1
Quadruplex DNA [13] = assay: Binding affinity to human c-myc G-quadruplex DNA in Tris Hcl buffer assessed as increase in fluorescence intensity at 545 nm at 0 to 0.8 uM measured at pH 7.4 by fluorescence emission analysis; details: dose microM 0-0.8
Quadruplex DNA [14] = assay: Binding affinity to human c-myc G-quadruplex DNA with 22-aminopurine substitution assessed as fluorescence intensity in presence of hemin; format: nucleic-acid assay; outline: as §2
Quadruplex DNA [15] = assay: Binding affinity to human c-myc G-quadruplex DNA in Tris Hcl buffer assessed as fluorescence lifetime of compound at 400 nm at pH 7.4 by fluorescence emission analysis (Rvb (absence of c-myc G-quadruplex DNA ) = 0.513 ns); format: nucleic-acid assay
Quadruplex DNA [16] = assay: Induction of stabilization of human c-myc G-quadruplex assessed inhibition of Taq polymerase mediated DNA polymerization at high concentration upto 20 uM by PCR-stop assay; format: nucleic-acid assay; details: dose microM <=20
Outline: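 PCR-stop assay. Probe (0–20 µM) was added to 1x PCR buffer containing 10 pmol c-myc template, 10 pmol c-myc rev primer, 0.2 mM dNTPs and 1.5 units Taq polymerase. Products were resolved on 15% non-denaturing polyacrylamide gels in 1× TBE. A mutant c-myc oligomer unable to fold served as control.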

Quadruplex DNA [17] = assay: Binding affinity to human c-myc G-quadruplex DNA with 4-aminopurine substitution assessed as fluorescence intensity in presence of hemin; format: nucleic-acid assay; outline: as §2
Quadruplex DNA [18] = assay: Binding affinity to human c-myc G-quadruplex DNA with TTGA GGG T GGG TA GGG T GGG TAAA flanking loops assessed as relative fluorescence intensity at 1 uM measured at pH 7.4 by fluorescent titration; format: nucleic-acid assay
Quadruplex DNA [19] = assay: Binding affinity to human c-myc G-quadruplex DNA assessed as increase in fluorescence in presence of c-myc at 1 uM by fluorescence titration analysis; format: nucleic-acid assay
Outline: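 Probe at 1 µM in 10 mM Tris-HCl, 60 mM KCl, pH 7.4, titrated stepwise with c-myc G-quadruplex DNA (0–3 µM). Emission monitored near 545–547 nm, and F/F₀ of integral fluorescence fitted to an independent-site model. Linear range 0–0.8 µM DNA; detection limit from LOD = 3σ/k.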

Quadruplex DNA [20] = assay: Binding affinity to human c-myc G-quadruplex DNA with TTG AATGGG TGGGT AGGGT GGGT AAA flanking loops assessed as relative fluorescence intensity at 1 uM measured at pH 7.4 by fluorescent titration; format: nucleic-acid assay
Quadruplex DNA [21] = assay: Binding affinity to human c-myc G-quadruplex DNA with 22-aminopurine substitution assessed as fluorescence intensity; format: nucleic-acid assay; outline: as §2
Quadruplex DNA [22] = assay: Binding affinity to human c-myc G-quadruplex DNA with 4-aminopurine substitution assessed as fluorescence intensity; format: nucleic-acid assay; outline: as §2
Quadruplex DNA [23] = assay: Effect on topology of human c-myc G-quadruplex DNA assessed as change in conformation at 245 nm at DNA to compound ratio of 1:1 by circular dichroism spectroscopy; format: nucleic-acid assay; outline: as §3
Quadruplex DNA [24] = assay: Binding affinity to human c-myc G-quadruplex DNA with TTG AGGG TGGGT AGGGT ATGGGT AAA flanking loops assessed as relative fluorescence intensity at 1 uM measured at pH 7.4 by fluorescent titration; format: nucleic-acid assay
Quadruplex DNA [25] = assay: Binding affinity to human c-myc G-quadruplex DNA assessed as displacement of fluorescent labelled compound by measuring decrease in emission in presence of hemin by FID assay; format: nucleic-acid assay
Quadruplex DNA [26] = assay: Binding affinity to human c-myc G-quadruplex DNA with TTG AGGG TGGGT AGGGT GGGT AAATA flanking loops assessed as relative fluorescence intensity at 1 uM measured at pH 7.4 by fluorescent titration; format: nucleic-acid assay
Quadruplex DNA [27] = assay: Binding affinity to human c-myc G-quadruplex DNA with TTG AGGG TAAGGGT AGGGT GGGT AAA flanking loops assessed as relative fluorescence intensity at 1 uM measured at pH 7.4 by fluorescent titration; format: nucleic-acid assay
HEK-293T = assay: Cytotoxicity against human 293T cells assessed as reduction in cell viability incubated for 72 hr by CCK8 assay; format: cell-based; outline: as §4
Quadruplex DNA [28] = assay: Binding affinity to human c-myc G-quadruplex DNA with TTG AGGG TGGGT AATGGGT GGGT AAA flanking loops assessed as relative fluorescence intensity at 1 uM measured at pH 7.4 by fluorescent titration; format: nucleic-acid assay
[29] = Cytotoxicity against human RBE cells assessed as reduction in cell viability incubated for 72 hr by CCK8 assay; format: cell-based; outline: as §4

COCCOCCOCCn1c2ccccc2c2cc(/C=C/c3cccc[n+]3C)ccc21.[I-]
Flu intensity (Quadruplex DNA [1]): 861 | Activity (Quadruplex DNA [2]): Active | Activity (Quadruplex DNA [3]): Active | Activity (Quadruplex DNA [4]): inactive | Activity (Quadruplex DNA [5]): Active | Flu intensity (Quadruplex DNA [6]): 846 | Activity (Quadruplex DNA [7]): inactive | Activity (Quadruplex DNA [8]): inactive | Activity (Quadruplex DNA [9]): Active | Activity (Quadruplex DNA [10]): Active | IC50 [11]: > 40 µM | Activity (Quadruplex DNA [12]): Active | Activity (Quadruplex DNA [13]): Active | Activity (Quadruplex DNA [14]): inactive | Time (Quadruplex DNA [15]): 3.87 nanoseconds | Activity (Quadruplex DNA [16]): Active | Activity (Quadruplex DNA [17]): inactive | Flu intensity (Quadruplex DNA [18]): 695 | Activity (Quadruplex DNA [19]): Active | Flu intensity (Quadruplex DNA [20]): 702 | Activity (Quadruplex DNA [21]): Active | Activity (Quadruplex DNA [22]): Active | Activity (Quadruplex DNA [23]): inactive | Flu intensity (Quadruplex DNA [24]): 570 | Activity (Quadruplex DNA [25]): inactive | Flu intensity (Quadruplex DNA [26]): 852 | Flu intensity (Quadruplex DNA [27]): 910 | IC50 (HEK-293T): 40 µM | Flu intensity (Quadruplex DNA [28]): 632 | IC50 [29]: > 40 µM
